{"source": "ChEMBL document CHEMBL3779840", "about": "“Discovery of 2-((3-Amino-4-methylphenyl)amino)-N-(2-methyl-5-(3-(trifluoromethyl)benzamido)phenyl)-4-(methylamino)pyrimidine-5-carboxamide (CHMFL-ABL-053) as a Potent, Selective, and Orally Available BCR-ABL/SRC/p38 Kinase Inhibitor for Chronic Myeloid Leukemia” (J Med Chem, 2016)", "key": {"[1]": {"molecular_target": "T1, Bcr/Abl fusion protein (Homo sapiens) (UniProt P00519+P11274)", "T1 sequence (P00519 whole entry, looked up, the tested form may be a part)": "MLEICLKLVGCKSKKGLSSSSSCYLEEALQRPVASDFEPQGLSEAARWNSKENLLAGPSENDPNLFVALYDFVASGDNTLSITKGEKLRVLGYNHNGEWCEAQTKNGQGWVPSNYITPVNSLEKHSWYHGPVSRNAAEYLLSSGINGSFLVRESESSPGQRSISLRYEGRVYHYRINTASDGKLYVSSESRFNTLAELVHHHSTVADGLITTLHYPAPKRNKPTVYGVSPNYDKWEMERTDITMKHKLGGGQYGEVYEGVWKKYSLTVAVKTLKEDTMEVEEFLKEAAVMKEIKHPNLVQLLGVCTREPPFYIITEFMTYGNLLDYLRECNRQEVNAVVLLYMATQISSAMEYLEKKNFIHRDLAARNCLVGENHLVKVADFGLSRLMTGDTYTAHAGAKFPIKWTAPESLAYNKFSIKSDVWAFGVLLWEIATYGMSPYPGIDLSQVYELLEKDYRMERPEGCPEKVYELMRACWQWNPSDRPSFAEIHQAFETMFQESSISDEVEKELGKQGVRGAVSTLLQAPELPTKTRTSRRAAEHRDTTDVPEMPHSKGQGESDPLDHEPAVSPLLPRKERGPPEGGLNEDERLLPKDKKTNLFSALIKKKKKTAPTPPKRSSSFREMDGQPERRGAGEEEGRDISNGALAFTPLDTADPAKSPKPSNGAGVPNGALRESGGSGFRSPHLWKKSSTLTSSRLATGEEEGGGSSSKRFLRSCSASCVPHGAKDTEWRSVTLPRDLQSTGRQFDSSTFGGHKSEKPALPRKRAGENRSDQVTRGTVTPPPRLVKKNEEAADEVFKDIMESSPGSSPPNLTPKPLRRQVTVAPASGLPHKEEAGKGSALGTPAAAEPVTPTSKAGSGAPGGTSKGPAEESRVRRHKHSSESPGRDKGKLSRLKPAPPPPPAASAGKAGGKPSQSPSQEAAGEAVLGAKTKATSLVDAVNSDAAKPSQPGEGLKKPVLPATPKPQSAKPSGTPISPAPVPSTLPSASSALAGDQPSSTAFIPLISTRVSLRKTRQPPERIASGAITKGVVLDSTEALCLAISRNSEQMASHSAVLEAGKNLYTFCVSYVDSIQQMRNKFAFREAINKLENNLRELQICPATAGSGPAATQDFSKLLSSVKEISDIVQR", "T1 sequence (P11274 whole entry, looked up, the tested form may be a part)": "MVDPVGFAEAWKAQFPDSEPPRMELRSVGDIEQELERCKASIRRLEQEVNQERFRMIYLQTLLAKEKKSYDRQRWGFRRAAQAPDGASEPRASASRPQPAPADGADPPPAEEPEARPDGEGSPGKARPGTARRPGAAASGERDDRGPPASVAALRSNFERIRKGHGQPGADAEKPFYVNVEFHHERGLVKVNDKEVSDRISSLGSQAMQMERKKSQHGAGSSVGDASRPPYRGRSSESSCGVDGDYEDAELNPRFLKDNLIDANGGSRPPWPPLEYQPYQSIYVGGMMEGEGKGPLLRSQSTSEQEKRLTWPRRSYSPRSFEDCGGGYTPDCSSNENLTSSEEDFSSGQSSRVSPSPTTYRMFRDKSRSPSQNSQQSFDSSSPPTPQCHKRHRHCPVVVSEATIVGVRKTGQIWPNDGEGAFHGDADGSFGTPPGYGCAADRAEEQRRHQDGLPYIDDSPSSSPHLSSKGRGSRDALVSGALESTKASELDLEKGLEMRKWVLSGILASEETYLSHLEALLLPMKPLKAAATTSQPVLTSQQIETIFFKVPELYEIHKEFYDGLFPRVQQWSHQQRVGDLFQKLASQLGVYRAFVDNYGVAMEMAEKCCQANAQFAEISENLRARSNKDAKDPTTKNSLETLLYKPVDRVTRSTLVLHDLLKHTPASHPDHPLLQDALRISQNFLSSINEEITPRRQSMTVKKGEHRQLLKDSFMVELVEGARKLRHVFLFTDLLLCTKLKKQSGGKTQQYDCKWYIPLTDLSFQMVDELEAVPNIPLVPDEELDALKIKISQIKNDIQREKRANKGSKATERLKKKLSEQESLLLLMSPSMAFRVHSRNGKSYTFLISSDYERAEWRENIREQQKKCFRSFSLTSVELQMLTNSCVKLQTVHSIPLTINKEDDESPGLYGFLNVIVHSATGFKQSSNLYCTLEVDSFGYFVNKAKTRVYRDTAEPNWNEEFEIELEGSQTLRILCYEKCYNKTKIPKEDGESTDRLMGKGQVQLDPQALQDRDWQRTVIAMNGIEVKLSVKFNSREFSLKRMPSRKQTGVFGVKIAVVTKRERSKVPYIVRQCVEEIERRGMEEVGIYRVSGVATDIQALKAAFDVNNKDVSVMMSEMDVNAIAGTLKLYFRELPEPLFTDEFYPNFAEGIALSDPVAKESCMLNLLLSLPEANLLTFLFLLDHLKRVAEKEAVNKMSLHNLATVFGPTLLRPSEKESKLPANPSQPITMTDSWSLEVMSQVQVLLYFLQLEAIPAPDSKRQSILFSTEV", "assay": "Inhibition of BCR/ABL in human K562 cells assessed as downregulation of ERK phosphorylation at Thr202/Tyr204 site after 1 hr by immunoblotting method", "assay_type": "cell-based", "method_in_brief": "(§1)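 KU812, K562 and MEG-01 cells were exposed to compound at the indicated concentrations for 1 h. Whole-cell lysates were then analysed by Western blot for phosphorylated signaling proteins.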"}, "[2]": {"tested_on": "K562", "assay": "Antiproliferative activity against human K562 cells xenografted in nu/nu mouse at 25 and 50 mg/kg/day, qd administered through oral gavage measured after 16 days by Ki-67 staining-based immunohistochemical analysis", "assay_type": "functional, organism-based", "method_in_brief": "(§2)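 Female nu/nu mice bore established K562 xenografts and received daily oral dosing at 25.0 or 50.0 mg/kg/d, or vehicle, starting when tumors reached 200 to 400 mm3, for 16 days. Groups had 5 animals; data are mean ± SEM. Tumor size and body weight were normalized to initial values, and final tumor weight was recorded. Tumor tissue was stained with HE, Ki-67 and TUNEL.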"}, "[3]": {"tested_on": "K562", "assay": "Antitumor activity against human K562 cells xenografted in nu/nu mouse assessed as reduction in tumor growth administered through oral gavage after 16 days of continuous administration", "assay_type": "functional", "method_in_brief": "as §2"}, "[4]": {"molecular_target": "T2, Proto-oncogene tyrosine-protein kinase Src (Homo sapiens, UniProt P12931)", "T2 sequence (P12931 2-536 limits assumed)": "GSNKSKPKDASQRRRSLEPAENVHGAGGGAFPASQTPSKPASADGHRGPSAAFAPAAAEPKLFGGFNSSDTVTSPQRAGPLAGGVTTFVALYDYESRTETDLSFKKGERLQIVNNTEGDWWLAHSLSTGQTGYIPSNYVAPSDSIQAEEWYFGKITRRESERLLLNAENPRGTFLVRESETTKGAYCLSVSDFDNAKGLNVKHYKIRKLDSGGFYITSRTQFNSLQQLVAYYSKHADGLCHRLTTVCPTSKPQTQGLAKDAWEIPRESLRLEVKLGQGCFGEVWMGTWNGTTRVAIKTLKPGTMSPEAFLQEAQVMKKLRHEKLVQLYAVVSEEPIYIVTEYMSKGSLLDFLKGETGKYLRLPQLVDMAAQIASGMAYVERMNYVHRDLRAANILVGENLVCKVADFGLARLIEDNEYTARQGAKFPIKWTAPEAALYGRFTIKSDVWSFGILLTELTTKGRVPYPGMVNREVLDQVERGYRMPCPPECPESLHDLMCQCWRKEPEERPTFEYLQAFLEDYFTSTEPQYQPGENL", "assay": "Inhibition of SRC phosphorylation in human MEG01 cells at 0.01 to 3 uM after 1 hr by immunoblotting method", "assay_type": "cell-based", "details": "MEG-01", "method_in_brief": "(§3)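 Cells were treated for 1 h at the indicated concentrations. Whole-cell lysates were then analysed by Western blot for phosphorylation of signalling proteins in the BCR-ABL pathway.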"}, "[5]": {"molecular_target": "Discoidin domain-containing receptor 2 (Homo sapiens, UniProt Q16832)", "assay": "Inhibition of recombinant human GST-tagged DDR2 expressed in Baculovirus expression system", "method_in_brief": "(§4)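 IC50 values were determined with the Invitrogen SelectScreen biochemical kinase assay.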"}, "[6]": {"molecular_target": "Tyrosine-protein kinase Blk (Homo sapiens) (UniProt P51451)", "sequence (P51451 2-505 limits assumed)": "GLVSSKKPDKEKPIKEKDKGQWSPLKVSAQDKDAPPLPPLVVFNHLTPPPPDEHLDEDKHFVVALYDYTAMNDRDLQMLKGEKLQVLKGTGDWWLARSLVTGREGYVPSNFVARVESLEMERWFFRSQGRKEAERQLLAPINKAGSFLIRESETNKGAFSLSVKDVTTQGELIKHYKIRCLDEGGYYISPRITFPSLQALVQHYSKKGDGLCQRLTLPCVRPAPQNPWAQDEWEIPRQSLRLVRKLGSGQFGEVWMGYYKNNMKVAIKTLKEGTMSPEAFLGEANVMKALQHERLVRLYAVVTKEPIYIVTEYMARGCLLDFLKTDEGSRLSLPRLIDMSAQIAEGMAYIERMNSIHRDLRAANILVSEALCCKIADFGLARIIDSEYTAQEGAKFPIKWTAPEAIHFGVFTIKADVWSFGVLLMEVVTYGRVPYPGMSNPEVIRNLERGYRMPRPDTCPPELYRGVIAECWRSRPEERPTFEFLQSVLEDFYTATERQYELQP", "assay": "Inhibition of partial length human wild type BLK expressed in bacterial expression system assessed as residual activity at 1 uM relative to control"}, "[7]": {"assay": "AUC(0 to infinity) in Sprague-Dawley rat at 10 mg/kg, po", "assay_type": "ADME, organism-based", "parameters": "dose 10 mg/kg, time infinity, route oral", "details": "in vivo"}, "[8]": {"molecular_target": "T1, Bcr/Abl fusion protein (Homo sapiens)", "assay": "Inhibition of BCR/ABL autophosphorylation at Y245 site in human MEG01 cells at 300 nM after 1 hr by immunoblotting method", "assay_type": "cell-based", "details": "MEG-01", "method_in_brief": "as §1"}, "[9]": {"molecular_target": "T3, Mitogen-activated protein kinase 14 (Homo sapiens, UniProt Q16539)", "T3 sequence (Q16539 whole entry)": "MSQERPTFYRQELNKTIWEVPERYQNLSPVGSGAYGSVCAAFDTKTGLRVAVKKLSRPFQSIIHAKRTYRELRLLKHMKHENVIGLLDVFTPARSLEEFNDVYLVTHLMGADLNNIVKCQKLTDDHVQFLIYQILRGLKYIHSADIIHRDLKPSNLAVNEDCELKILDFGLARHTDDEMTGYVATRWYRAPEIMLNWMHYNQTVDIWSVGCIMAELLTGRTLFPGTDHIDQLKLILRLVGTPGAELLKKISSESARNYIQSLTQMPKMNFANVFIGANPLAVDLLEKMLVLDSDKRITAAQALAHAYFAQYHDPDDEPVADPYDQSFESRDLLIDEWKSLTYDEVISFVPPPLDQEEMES", "assay": "Inhibition of P38-alpha phosphorylation in human KU812 cells at 0.01 to 3 uM after 1 hr by immunoblotting method", "assay_type": "cell-based", "method_in_brief": "as §1"}, "[10]": {"molecular_target": "Epithelial discoidin domain-containing receptor 1 (Homo sapiens, UniProt Q08345)", "sequence (Q08345 whole entry, the tested form may be a part)": "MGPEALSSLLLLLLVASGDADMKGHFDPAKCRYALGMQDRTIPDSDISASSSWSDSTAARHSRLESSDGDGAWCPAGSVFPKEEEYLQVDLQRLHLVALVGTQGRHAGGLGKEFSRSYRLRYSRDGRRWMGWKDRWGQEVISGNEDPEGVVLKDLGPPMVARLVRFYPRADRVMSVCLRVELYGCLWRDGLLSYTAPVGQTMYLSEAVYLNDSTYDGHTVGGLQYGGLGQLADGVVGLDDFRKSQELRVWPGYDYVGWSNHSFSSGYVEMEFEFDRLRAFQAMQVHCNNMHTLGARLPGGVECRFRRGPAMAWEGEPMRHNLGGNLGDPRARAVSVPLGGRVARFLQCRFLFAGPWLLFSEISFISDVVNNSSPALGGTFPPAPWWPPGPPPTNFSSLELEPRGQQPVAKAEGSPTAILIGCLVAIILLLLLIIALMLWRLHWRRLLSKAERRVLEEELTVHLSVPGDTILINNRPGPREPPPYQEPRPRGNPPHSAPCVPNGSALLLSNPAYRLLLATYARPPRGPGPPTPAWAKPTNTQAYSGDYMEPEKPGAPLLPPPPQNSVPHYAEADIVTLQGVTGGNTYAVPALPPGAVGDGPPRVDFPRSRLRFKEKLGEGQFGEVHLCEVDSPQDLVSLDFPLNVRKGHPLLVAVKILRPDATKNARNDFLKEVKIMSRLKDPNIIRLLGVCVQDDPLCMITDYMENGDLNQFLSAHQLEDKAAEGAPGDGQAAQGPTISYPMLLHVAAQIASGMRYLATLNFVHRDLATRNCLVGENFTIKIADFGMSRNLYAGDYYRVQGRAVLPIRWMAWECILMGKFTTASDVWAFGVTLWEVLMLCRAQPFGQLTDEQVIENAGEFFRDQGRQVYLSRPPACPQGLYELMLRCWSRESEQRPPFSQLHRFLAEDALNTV", "details": "BaF3"}, "[11]": {"molecular_target": "T1, Bcr/Abl fusion protein (Homo sapiens)", "details": "BaF3"}, "[12]": {"molecular_target": "T4, Discoidin domain-containing receptor 2 (Homo sapiens) (UniProt Q16832)", "T4 sequence (whole entry)": "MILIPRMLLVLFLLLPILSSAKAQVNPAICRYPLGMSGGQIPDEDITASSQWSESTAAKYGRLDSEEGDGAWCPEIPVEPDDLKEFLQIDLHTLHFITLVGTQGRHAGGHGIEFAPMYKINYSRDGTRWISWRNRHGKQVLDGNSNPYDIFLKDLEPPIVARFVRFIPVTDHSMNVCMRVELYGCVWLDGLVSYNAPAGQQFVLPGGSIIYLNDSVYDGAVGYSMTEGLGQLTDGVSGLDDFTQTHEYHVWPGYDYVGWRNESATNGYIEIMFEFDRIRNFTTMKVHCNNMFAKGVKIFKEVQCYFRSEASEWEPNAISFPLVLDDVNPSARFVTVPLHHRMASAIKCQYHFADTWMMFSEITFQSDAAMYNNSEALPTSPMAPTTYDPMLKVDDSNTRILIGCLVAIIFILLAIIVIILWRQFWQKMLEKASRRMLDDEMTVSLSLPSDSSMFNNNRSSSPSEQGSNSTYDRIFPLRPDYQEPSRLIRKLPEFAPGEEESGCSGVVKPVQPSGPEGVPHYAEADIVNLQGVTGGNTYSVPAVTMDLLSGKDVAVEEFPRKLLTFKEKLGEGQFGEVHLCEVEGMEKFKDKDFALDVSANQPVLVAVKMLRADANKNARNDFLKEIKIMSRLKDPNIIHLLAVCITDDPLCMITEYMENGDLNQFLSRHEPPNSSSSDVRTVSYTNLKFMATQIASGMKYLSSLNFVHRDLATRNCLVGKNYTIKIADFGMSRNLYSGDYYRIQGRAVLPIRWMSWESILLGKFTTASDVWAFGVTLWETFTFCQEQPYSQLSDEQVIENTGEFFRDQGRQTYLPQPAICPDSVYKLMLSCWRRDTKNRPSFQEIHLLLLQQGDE", "details": "BaF3"}, "[13]": {"molecular_target": "T1, Bcr/Abl fusion protein (Homo sapiens)", "assay": "Inhibition of BCR/ABL in human MEG01 cells assessed as downregulation of Stat5 phosphorylation at […] site after 1 hr by immunoblotting method", "assay_type": "cell-based", "details": "MEG-01", "method_in_brief": "as §1"}, "[14]": {"assay": "Cmax in Sprague-Dawley rat at 10 mg/kg, po", "assay_type": "ADME, organism-based", "parameters": "dose 10 mg/kg, route oral", "details": "in vivo"}, "[15]": {"molecular_target": "T1, Bcr/Abl fusion protein (Homo sapiens)", "assay": "Inhibition of BCR/ABL in human KU812 cells assessed as downregulation of CrkL phosphorylation at […] site after 1 hr by immunoblotting method", "assay_type": "cell-based", "method_in_brief": "as §1"}, "[16]": {"molecular_target": "T3, Mitogen-activated protein kinase 14", "assay": "Inhibition of full length human wild type p38-alpha expressed in bacterial expression system assessed as residual activity at 1 uM relative to control"}, "[17]": {"tested_on": "KU812 cell line", "assay": "Induction of apoptosis in human KU812 cells assessed as increase in cleaved PARP level at 100 nM after 24 hrs by immunoblotting method", "assay_type": "functional, cell-based"}, "[18]": {"molecular_target": "T2, Proto-oncogene tyrosine-protein kinase Src", "assay": "Inhibition of SRC phosphorylation in human K562 cells at 0.01 to 3 uM after 1 hr by immunoblotting method", "assay_type": "cell-based", "method_in_brief": "as §3"}, "[19]": {"assay": "AUC(0 to t) in Sprague-Dawley rat at 1 mg/kg, iv", "assay_type": "ADME, organism-based", "details": "in vivo"}, "[20]": {"molecular_target": "T1, Bcr/Abl fusion protein (Homo sapiens)", "assay": "Inhibition of BCR/ABL in human KU812 cells assessed as downregulation of ERK phosphorylation at Thr202/Tyr204 site after 1 hr by immunoblotting method", "assay_type": "cell-based", "method_in_brief": "as §1"}, "[21]": {"tested_on": "Bcr/Abl fusion protein (Homo sapiens), P00519+P11274 [Y253F]", "details": "BaF3"}, "[22]": {"tested_on": "BaF3", "details": "Homo sapiens"}, "[23]": {"molecular_target": "Tyrosine-protein kinase ABL1 (Homo sapiens, UniProt P00519)", "sequence (P00519 whole entry)": "as the sequence (P00519 whole entry, looked up, the tested form may be a part) above", "assay": "Inhibition of full length recombinant human ABL1 expressed in Baculovirus expression system", "method_in_brief": "as §4"}, "[24]": {"assay": "Half life in Sprague-Dawley rat at 10 mg/kg, po", "assay_type": "ADME, organism-based", "details": "in vivo"}, "[25]": {"tested_on": "Mast/stem cell growth factor receptor Kit (Homo sapiens), P10721 [V559D]", "assay": "Inhibition of partial length human KIT V559D mutant expressed in bacterial expression system assessed as residual activity at 1 uM relative to control"}, "[26]": {"molecular_target": "Ephrin type-B receptor 6 (Homo sapiens) (UniProt O15197)", "assay": "Inhibition of partial length human wild type EPHB6 expressed in mammalian expression system assessed as residual activity at 1 uM relative to control"}}, "note": "Activity calls are given as the source filed them. The calls are words filed in the database; no cut-off is given here."}
{"smiles": "CNc1nc(Nc2ccc(C)c(N)c2)ncc1C(=O)Nc1cc(NC(=O)c2cccc(C(F)(F)F)c2)ccc1C", "values": [{"measurement": "inhibition", "setting": "[1]", "value": "Dose-dependent effect"}, {"measurement": "Activity", "setting": "[2]", "value": "Active"}, {"measurement": "TGI", "setting": "[3]", "value": "Dose-dependent effect"}, {"measurement": "inhibition", "setting": "[4]", "value": "inactive"}, {"measurement": "IC50", "setting": "[5]", "value": 457, "unit": "nM"}, {"measurement": "Activity", "setting": "[6]", "value": 0.55, "unit": "%"}, {"measurement": "AUC(0-inf)", "setting": "[7]", "value": 1740, "unit": "ng·h/mL"}, {"measurement": "inhibition", "setting": "[8]", "value": "Active"}, {"measurement": "inhibition", "setting": "[9]", "value": "Active"}, {"measurement": "GI50", "setting": "[10]", "value": 3300, "unit": "nM"}, {"measurement": "GI50", "setting": "[11]", "value": 7, "unit": "nM"}, {"measurement": "GI50", "setting": "[12]", "value": "> 10000", "unit": "nM"}, {"measurement": "inhibition", "setting": "[13]", "value": "Dose-dependent effect"}, {"measurement": "Cmax", "setting": "[14]", "value": 368, "unit": "ng/mL"}, {"measurement": "inhibition", "setting": "[15]", "value": "Dose-dependent effect"}, {"measurement": "Activity", "setting": "[16]", "value": 0, "unit": "%"}, {"measurement": "Activity", "setting": "[17]", "value": "Active"}, {"measurement": "inhibition", "setting": "[18]", "value": "inactive"}, {"measurement": "AUC(0-t)", "setting": "[19]", "value": 636, "unit": "ng·h/mL"}, {"measurement": "inhibition", "setting": "[20]", "value": "Dose-dependent effect"}, {"measurement": "GI50", "setting": "[21]", "value": 363, "unit": "nM"}, {"measurement": "GI50", "setting": "[22]", "value": 313, "unit": "nM"}, {"measurement": "IC50", "setting": "[23]", "value": 70, "unit": "nM"}, {"measurement": "half-life", "setting": "[24]", "value": 4.33, "unit": "h"}, {"measurement": "Activity", "setting": "[25]", "value": 1, "unit": "%"}, {"measurement": "Activity", "setting": "[26]", "value": 0.95, "unit": "%"}]}
